Assay outcomes (PubChem)
Sampled rows, rich in hits. Any-hit rate of the full collection: about 2.7%.
V1aR counter = V1a receptor agonism, counter-screen for OXTR agonists | P37288 | CHO-V1R cells, Fluo-8 calcium fluorescence, agonist mode; 0% DMSO, 100% 3 nM vasopressin | activation, % at 3 µM | hit rate 0.25% among 320,000 | AID 2797;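 active means activation above the mean activation of all tested compounds plus 3 SD, per screening run, cut at about 20% in these data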;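 further: signal is peak over basal fluorescence ratio across a 100 second FLIPR read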
OX1R antag-1 = antagonists of human orexin 1 receptor. O43613. CHO/OX1R cells, Fluo-8 calcium fluorescence, orexin A. inhibition, % at 5 µM. hit rate 0.43% among 330,000;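 active means inhibition above its plate's threshold, mean inhibition of all tested compounds on the plate plus 3 SD, cut at about 37% in these data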;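 further: 0% = orexin A challenge wells and 100% = SB-334867-A antagonist wells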
CHO parental Ca = counter-screen: ATP calcium response change in parental CHO cells; inhibition, % at 5.6 µM; parental CHO-K1, ATP-induced calcium, Fluo-8 fluorescence; hit rate 0.63% among 330,000;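 active means inhibition above that plate's mean sample inhibition plus 3 SD, cut at about 26% in these data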;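 further: 0% = ATP-challenged DMSO wells and 100% = DMSO wells without ATP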
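Material – parental CHO cells · Reagent – ATP stimulus · Compound – single nominal dose of 5.6 µM per compound · Detection – Fluo-8 fluorescence · Read-out basis – percent inhibition of calcium signal · Controls – ATP-challenged DMSO wells low, unchallenged DMSO wells high · Repeats – no replicates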
OXTR potentiator = human OXTR potentiation; P30559; CHO-OTR cells, Fluo-8 calcium fluorescence, potentiator mode; 0% = oxytocin EC15, 100% = EC100; activation, % at 3 µM; hit rate 0.061% among 320,000; AID 2445;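 active means activation above that plate's cutoff, the mean activation of tested compounds plus 3 SD, cut at about 6.6% in these data, passing the limit was not always enough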;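 further: 100% uses oxytocin at 75 nM as the full agonist control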
Target sequence (P30559 whole entry, looked up): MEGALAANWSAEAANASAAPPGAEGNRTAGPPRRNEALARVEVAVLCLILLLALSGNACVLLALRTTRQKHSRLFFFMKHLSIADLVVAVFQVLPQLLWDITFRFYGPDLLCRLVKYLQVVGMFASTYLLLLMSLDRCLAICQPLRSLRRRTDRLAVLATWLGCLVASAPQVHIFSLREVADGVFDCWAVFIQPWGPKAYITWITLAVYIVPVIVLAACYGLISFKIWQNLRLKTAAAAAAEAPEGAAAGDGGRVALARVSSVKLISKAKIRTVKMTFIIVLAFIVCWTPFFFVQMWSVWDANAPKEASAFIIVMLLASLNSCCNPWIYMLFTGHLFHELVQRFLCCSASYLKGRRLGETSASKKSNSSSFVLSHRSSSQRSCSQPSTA
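Assay system: CHO cell line stably expressing human OTR | Also added: Oxytocin at about EC15, sub-maximal agonist stimulus | Times: Compound 6 min at room temperature before oxytocin, 100 s read | Measured by: Fluo-8 intracellular calcium fluorescence, ex 470-495, em 515-575 nm | Controls: EC15 oxytocin alone as 0%, 75 nM oxytocin as 100%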
OXTR agonist = activates the human oxytocin receptor | CHO-OTR cells, Fluo-8 calcium fluorescence; normalized: DMSO 0%, oxytocin 100% | activation, % at 3 µM | hit rate 0.32% among 320,000 | AID 2435;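 active means activation above the mean of all tested compounds plus 3 SD, cutoff set per screening run, cut at about 20% in these data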;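 further: peak over basal fluorescence ratio from a 100 s FLIPR kinetic read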
OX1R antag-2 = blocks the human orexin 1 receptor; O43613; OX1R-expressing cells, FRET antagonist read-out; inhibition, % at 6.6 µM; hit rate 1.8% among 330,000; in the data active means inhibition mostly above about 38%, no sharp cut-off; inactive means mostly below about 40%;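 further: 0% = agonist challenge alone and 100% = reference antagonist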
Starred values were filed as active, the others as inactive.

SMILES	V1aR counter	OX1R antag-1	CHO parental Ca	OXTR potentiator	OXTR agonist	OX1R antag-2
Cc1cc(C)c(CSc2ncc(-c3ccc([N+](=O)[O-])cc3)[nH]2)c(C)c1	0.0	39.9*	40.0*	-20.6	-1.9	91.3*
O=C(CCc1ccccc1)NC(NC(=S)Nc1ccc(Cl)cc1)C(Cl)(Cl)Cl (centres undefined)	9.1	33.1	40.9*	-19.8	8.3	65.5
c1cc(-c2cccs2)nc(-c2cccs2)c1	0.4	-5.2	9.4	1.1	-1.1	10.4
O=C(CCC(=O)N1CCN(S(=O)(=O)c2ccc([N+](=O)[O-])cc2)CC1)N1CCOCC1	0.3	9.8	-2.6	-3.6	0.6	48.4*
N#Cc1nc(Cc2ccccc2)oc1NCc1ccccc1Cl	-1.7	21.9	35.6*	-23.1	-2.1	32.2
CCOc1ccc(NC(=O)COc2ccc(C(=O)NCc3cccnc3)cc2OC)cc1	2.7	-28.9	-15.1	-2.7	0.2	11.2
COc1ccc(Cn2nnnc2CN(Cc2cc3ccc(C)cc3[nH]c2=O)C2CCCC2)cc1	0.1	-1.3	-29.0	-7.6	-0.8	43.2*
CC(=O)c1ccc(NC(=O)Nc2cccc(Cl)c2)cc1	11.8	35.4	37.6*	-18.4	18.2	72.0*
Cc1nc(C(=O)O)nn1-c1ccc([N+](=O)[O-])cc1	-0.3	7.1	-3.4	-14.0	-0.2	45.6*
O=c1[nH]c(NCCO)nc2c1C1(CCCCC1)Cc1ccccc1-2	4.4	19.8	81.3*	-18.8	-0.4	10.4
Cc1ccc(Cn2c(=N)c(C(=O)NC3CCCC3)cc3c(=O)n4ccccc4nc32)cc1	0.7	-7.8	-0.9	-6.3	0.1	12.8
O=C(CN(c1ccccc1)S(=O)(=O)c1ccc(F)cc1)NC1CCCCCC1	1.3	-17.2	-7.1	-6.2	-1.0	11.6
CN(C)c1ccc(/C=C/c2cccc[n+]2[O-])cc1	1.1	-0.3	3.0	1.6	0.9	28.1
CCN(Cc1nc2ccccc2c(=O)[nH]1)C(=O)c1cc2c(s1)CCCCC2	4.5	-11.9	-18.5	-3.5	1.6	6.5
COc1ccc(C(=O)/C=C/Nc2ccc(S(=O)(=O)Nc3cccc(C(C)=O)c3)cc2)cc1	4.7	46.7*	36.4*	-11.1	4.1	70.7*
O=C(CNC(=O)c1cc(Cl)cc([N+](=O)[O-])c1)NC1CC1	2.2	-0.4	-5.2	-7.5	0.2	47.8*
N=c1c(C(=O)NCc2ccccc2)cc2c(=O)n3ccccc3nc2n1CCCN1CCOCC1	-0.1	-12.4	0.4	-6.4	0.0	45.2*
CN1CCN(C(=O)/C(=C/c2ccc([N+](=O)[O-])cc2)NC(=O)c2ccccc2)CC1	0.4	3.1	0.9	5.1	1.2	25.2
Cc1c(Cl)ccc2sc(NC(=O)C3CC3)nc12	4.1	-20.3	3.2	-6.2	2.9	43.5*
CSc1cccc(NC(=O)c2cccc3cccnc23)c1	1.2	-9.1	-9.3	-6.4	-1.2	39.1
COc1ccc(N(CC(=O)NCCSc2ccccn2)S(=O)(=O)c2ccccc2)c(OC)c1	1.8	-6.1	-26.5	-15.6	3.3	45.5*
COc1ccc(OC2C(=O)N(Cc3ccc4c(c3)OCO4)C2c2cccs2)cc1 (centres undefined)	10.8	57.9*	40.9*	-11.4	6.4	16.9
CCC(=O)N1CC2(CC(c3cccc([N+](=O)[O-])c3)=NO2)C[C@H]1C(=O)NCC(N)=O (some centres undefined)	1.2	-0.3	-4.7	-10.1	0.2	66.0*
CC(NC(=O)CCNS(=O)(=O)c1cccc2nsnc12)c1ccccc1 (centres undefined)	-0.7	-9.3	-12.0	-15.1	-0.6	68.6*
CCn1cc(/C=C(\NC(=O)c2ccccc2)C(=O)NCCCN2CCOCC2)c2ccccc21	0.2	-29.1	-21.7	-5.7	-0.6	15.9
SMILES	V1aR counter	OX1R antag-1	CHO parental Ca	OXTR potentiator	OXTR agonist	OX1R antag-2
N#Cc1ccc(NC(=O)Nc2ccc(Cl)cc2)cc1	8.4	67.8*	75.3*	-23.8	15.7	100.3*
CC1CN(C2=NC(=O)/C(=C/c3ccncc3)S2)CC(C)O1 (centres undefined)	0.6	-5.5	-6.0	-7.7	-1.2	34.1*
CSc1ccc(CN(C)C(=O)c2cccc(S(=O)(=O)N3CCN(Cc4ccccc4)CC3)c2)cc1	8.3	2.4	17.8	-15.8	6.6	30.1
CCCCOc1ncnc2c1[nH]c1ccc(C)cc12	6.3	7.2	55.6*	-8.0	11.9	27.9
Cc1cccn2c(=O)c3cc(C(=O)NCCN4CCOCC4)c(=N)n(Cc4ccc(F)cc4)c3nc12	0.3	-15.8	-16.6	-2.1	0.0	40.4*
Cc1ccc(C(CNS(=O)(=O)c2ccc(Cl)cc2)N2CCN(C)CC2)cc1 (centres undefined)	0.9	-22.8	-20.3	-4.3	8.0	0.9
CC1(c2ccc(OC(F)F)cc2)NC(=O)N(CC(=O)Nc2cccc(F)c2)C1=O (centres undefined)	30.9*	66.8*	53.3*	-15.6	53.2*	10.8
COc1ccc(S(N)(=O)=O)cc1C(=O)OCC(=O)N1c2ccccc2NC(=O)C1(C)C	1.9	8.9	-4.0	6.8	0.9	-3.2
CN(C)c1ccc(/C=C/c2nc3ccccc3c(=O)n2CCO)cc1	5.0	3.5	7.1	-14.3	1.0	51.7*
CC(NC(=O)COC(=O)c1cc([N+](=O)[O-])ccc1N1CCOCC1)c1ccccc1 (centres undefined)	2.5	-30.8	-22.9	-4.4	2.9	50.8*
COc1cccc(/C=C2\SC(=S)N(CCC(=O)NNC(=O)c3ccccc3OC)C2=O)c1	3.8	-16.9	-9.1	1.0	1.8	13.7
O=[N+]([O-])c1cc(-c2ncccn2)c([N+](=O)[O-])s1	-1.4	20.0	17.2	5.1	-1.7	63.9*
CC[C@]12c3[nH]c4ccccc4c3CCN1C(=O)C(CC(=O)NCCC1=CCCCC1)C[C@@H]2C(=O)N1CCN(C(=O)C2CC2)CC1 (some centres undefined)	-1.3	-43.9	-33.6	-4.7	-1.8	4.7
Cc1cccc(NC(=S)NCc2ccc(F)cc2)c1C	-0.4	-28.5	-16.8	3.3	-0.9	-0.7
Cc1ccc(NC(=O)c2nc(S(=O)(=O)Cc3ccccc3C)ncc2Cl)cc1C	-0.2	25.2	39.5*	-9.1	-0.3	34.1
O=C(NCc1ccc(F)cc1)C1(S(=O)(=O)c2ccc(Cl)cc2)CC1	-0.7	-13.0	-16.6	-5.5	-2.5	11.9
O=C(Nc1nnc(-c2ccc3c(c2)CCCC3)o1)c1ccccc1Cl	4.3	-3.7	-2.6	-6.3	4.0	27.7
O=C(COc1ccccc1/C=C1/NC(=O)NC1=O)Nc1ccccc1	-0.1	-22.6	-7.0	-0.1	-1.3	6.6
O=C(O)c1ccc(Nc2cnc3ccccc3n2)cc1	0.5	-3.6	-3.4	-4.4	-0.3	18.4
CCCCOc1ccc(Cc2c(O)nc(SC)[nH]c2=O)cc1	0.8	-10.3	-4.4	-1.2	-0.3	7.8
CCOc1ccc(-c2nnc(NC(=O)C3CCCC3)o2)cc1	-0.3	-18.8	-1.3	-6.7	-1.4	6.4
